Compounds with a hit are over-represented: about 4.7% of the library has one in this group of screens.
RGS4 inh: human RGS4 inhibition. HEK293 M3R/RGS4 inducible, Fluo-4 calcium flux; active compounds read high; triggered by carbachol at its EC20. B-score at 10 µM. 310,000 compounds, 0.45% hits;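 active means B-score, a plate-corrected calcium signal, over three deviations above library mean, with baseline fluorescence within five deviations of library mean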;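 further: RGS4 expression induced by doxycycline in cells with stable M3 receptor; B-score is computed from the integrated fluorescence ratio over baseline after carbachol; higher B-score means a larger calcium signal and so more RGS4 inhibition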
Target sequence (P49798 whole entry, looked up): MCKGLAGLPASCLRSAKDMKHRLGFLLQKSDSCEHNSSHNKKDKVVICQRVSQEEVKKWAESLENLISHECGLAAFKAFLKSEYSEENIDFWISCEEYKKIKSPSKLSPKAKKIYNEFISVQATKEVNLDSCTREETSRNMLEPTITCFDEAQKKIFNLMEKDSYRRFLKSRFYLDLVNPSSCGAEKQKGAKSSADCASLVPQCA
MrgX1 ag: human MrgX1 receptor agonism, primary screen. MrgX1-HEK293 cells, Fluo-4 calcium fluorescence, agonist mode; active compounds read high. AID 588627. Q96LB2. 310,000 compounds, 0.44% hits. B-score at 10 µM;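 active means calcium response B-score plate-corrected fluorescence ratio at least 3 library SD, with starting fluorescence B-score inside 5 SD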
Target sequence (Q96LB2 whole entry, looked up): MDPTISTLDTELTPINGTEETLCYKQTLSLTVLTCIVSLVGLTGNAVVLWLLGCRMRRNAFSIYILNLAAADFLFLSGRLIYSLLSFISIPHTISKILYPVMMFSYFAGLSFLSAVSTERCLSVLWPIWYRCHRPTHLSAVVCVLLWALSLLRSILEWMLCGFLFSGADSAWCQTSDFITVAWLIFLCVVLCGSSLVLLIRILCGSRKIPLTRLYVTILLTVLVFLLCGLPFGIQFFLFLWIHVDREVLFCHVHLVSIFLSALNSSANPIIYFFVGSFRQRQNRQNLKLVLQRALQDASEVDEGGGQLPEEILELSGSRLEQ
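Material: MrgX1-expressing HEK293 cells; input: 15,000 cells per well; doses: test compound given as first of three sequential additions; schedule: overnight plating before 1 h dye loading; technique: Fluo-4 NW calcium-flux fluorescence, kinetic read; evaluation: baseline-normalised fluorescence change ratio, B-scored; control set: plate-wise positive and negative controls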
MrgX1 antagonist: antagonists of human MrgX1 receptor. Q96LB2. MRGX1-HEK293 calcium flux, Fluo-4, BAM8-22 antagonism; active compounds read low. B-score at 10 µM. 310,000 compounds, 1.3% hits. AID 588676;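 active means calcium-response B-score plate-corrected more than 3 library SD below zero, starting fluorescence within 5 deviations, no agonist response on first addition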;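 further: peak minus trough fluorescence over baseline after final BAM8-22 challenge near maximal dose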
RGS4 pot: RGS4 potentiation or activation | HEK293 M3R/inducible RGS4, carbachol calcium flux Fluo4; active compounds read low | B-score at 10 µM | 310,000 compounds, 0.92% hits | AID 463111;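 active means B-score of the integrated calcium signal more than 4 SD below the library mean, with starting fluorescence not abnormally high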;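 further: negative B-score means reduced calcium response which marks RGS4 activation or potentiation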
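test system = M3R-expressing HEK293 line, RGS4 induced by doxycycline | probe or stimulus = carbachol at ECmax as muscarinic agonist stimulus | timing = dye loading 30 min 37 °C, buffer rest 30 min RT | signal = calcium dye Fluo4 fluorescence | evaluation = B score from integrated fluorescence ratio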
MrgX1 PAM: human MrgX1 positive allosteric modulation, primary screen. Q96LB2. MrgX1-HEK293, Fluo-4 calcium flux, FDSS; active compounds read high. B-score at 10 µM. 310,000 compounds, 0.63% hits. AID 588675;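 active means plate-corrected calcium response at least 3 library SD above typical, normal starting fluorescence, not activating the receptor alone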;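 further: compound read alongside a low EC10 to EC30 dose of BAM8-22 agonist; peak minus trough fluorescence over baseline measured at the second addition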
Cl transport mod: modulates chloride dependent transport by human KCC2 | KCC2 cells, thallium flux FluoZin-2 fluorescence | 190,000 compounds, 2.2% hits | B-score of Tl+ flux slope (higher = more flux/activation; lower = inhibition) at 10 µM;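 active means thallium flux slope and its plate-corrected score both differing from the plate sample mean at a set confidence after two filtering rounds, in either direction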;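 further: slope of fluorescence scaled to starting intensity during 10 to 20 s after thallium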
RGS4 block valid: validation of RGS4 inhibitors; shares compounds with RGS4 inh; HEK293 M3R/RGS4, carbachol calcium Fluo-4 fluorescence; carbachol added at its EC20; 0 = buffer wells, 100 = carbachol control; calcium response, % at 10 µM; 1,700 compounds, 65% hits; AID 492999;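 active means duplicate-averaged calcium response above the buffer-only control mean plus 5 SD of those controls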;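 further: integrated fluorescence ratio F max minus min over baseline F0; higher response in RGS4-induced cells means RGS4 inhibition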
M3R Ca ctr: counter-screen for RGS4 inhibitors: effect in non-induced cells. 1,900 compounds, 20% hits. shares compounds with RGS4 inh. activity (percent), % at 10 µM. AID 493000. HEK293 M3R non-induced, carbachol calcium Fluo-4; submaximal (EC20) carbachol stimulus; buffer wells 0%, carbachol control wells 100%; call rule not given here;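 further: RGS4 induction absent so cells express M3R without RGS4; higher means more calcium signal and flags a non-specific hit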
M3R basal Ca ctr: second counter-screen for RGS4 inhibitors: non-induced cells without carbachol | HEK293 M3R/RGS4 non-induced, Fluo-4 calcium, no carbachol; normalised: buffer wells 0%, carbachol wells 100% | calcium response (agonist-mode artifact), % at 10 µM | 1,900 compounds, 22% hits | shares compounds with RGS4 inh | AID 493001;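 active means duplicate-averaged calcium rise in uninduced cells above buffer wells' mean plus 5 SD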
* hit, by the source's call; i = inactive; . = no result shown.

SMILES | RGS4 inh | MrgX1 ag | MrgX1 antagonist | RGS4 pot | MrgX1 PAM | Cl transport mod | RGS4 block valid | M3R Ca ctr | M3R basal Ca ctr
C=CC(C)(C)c1c(O)c(CC=C(C)C)c(O)c2c(=O)c3ccc(O)c(O)c3oc12 | 6.01* | i | i | i | i | . | 9.5%* | i | i
C/C(=N\NC(=S)NCCc1ccccc1)c1cccc(Br)c1 | i | i | i | i | i | -0.168 | . | . | .
COc1cc2c(cc1OC)CN(C1CCCN(Cc3cc(Cl)ccc3O)C1)CC2 (centres undefined) | i | i | i | i | i | . | . | . | .
Cc1ccc(NC(=O)C2C3/C=C\CCCCC32)cc1 (centres undefined) | i | i | i | i | i | 0.395 | . | . | .
COc1ccc(S(=O)(=O)Nc2ccc(S(=O)(=O)Nc3ccc(F)cc3)cc2)cc1C | 5.03* | i | i | i | i | 0.707 | 22.0%* | i | i
COc1ccc(OCC(=O)OC2CCCN(C)C2)cc1 (centres undefined) | i | i | i | i | i | -0.0773 | . | . | .
Cc1cc(-n2c(C)cc(C(=O)COc3ccccc3[N+](=O)[O-])c2C)no1 | 5.14* | i | i | i | i | -0.0177 | i | i | i
COCCOC(=O)/C(=C/c1ccc(OC(=O)c2ccccc2)cc1)C(C)=O | 14.7* | 31.5* | i | i | i | -0.813 | 82.5%* | i | 16.5%*
C=C(C)CSc1nc2sc3c(c2c(=O)n1-c1ccc(OC)cc1)CCN(C)C3 | i | i | i | i | i | . | . | . | .
COc1ccc(-c2c(=O)n(OC)c3ccccc3[n+]2[O-])cc1OC | 7.25* | i | i | i | i | . | i | i | i
FC(F)(F)c1ccc(N=Cc2sc(N3CCOCC3)nc2-c2ccccc2)cc1 | 5.55* | i | i | i | i | 0.0161 | 5.5%* | i | i
CC1(CCc2ccccc2)NC(=S)N(c2ccc(Cl)cc2)N1 (centres undefined) | i | i | i | i | i | -0.0301 | . | . | .
Cc1ccc(S(=O)(=O)N2CCN(C(=O)CCC(=O)NCc3cccc(C(F)(F)F)c3)CC2)cc1 | i | i | i | i | i | . | . | . | .
COc1cc2c(cc1NC(=O)CSc1ccc(Cl)cc1)oc1ccccc12 | i | i | i | i | i | 0.405 | . | . | .
COc1ccc(C2=NOC(Cn3nc(C(=O)NCc4ccccc4OC)cc3-c3ccccc3)C2)cc1 (centres undefined) | i | i | i | i | i | . | . | . | .
COC(=O)c1cc(C(=O)Nc2cc(C)on2)cc([N+](=O)[O-])c1 | i | i | i | i | i | . | . | . | .
CCOc1ccc(-c2nnc(Nc3ccc(OC)c(C(=O)N4CCCCC4)c3)c3ccccc23)cc1 | i | i | i | i | i | -0.548 | i | i | i
C=CCOc1ccc2c(c1)C(=NO)c1cc(OCC=C)ccc1-2 | 5.58* | i | i | i | i | . | 9.5%* | i | i
CCOC(=O)/C(=C/c1ccc(OC(=O)c2ccncc2)cc1)C(C)=O | 7.63* | 29.1* | i | i | i | -0.019 | 27.5%* | 41.5%* | 16.0%*
CCN(c1ccccc1)S(=O)(=O)c1cccc(C(=O)NCC(c2cccs2)N2CCOCC2)c1 (centres undefined) | i | i | i | i | i | . | . | . | .
COc1cc(/C=C2/C(=O)NN(c3ccccc3)C2=O)cc(Br)c1O | 5.72* | 31.3* | i | i | i | . | 5.5%* | i | i
O=C(CC(=O)c1ccccc1)Nc1ccccn1 | i | i | i | i | i | . | . | . | .
Cc1nnc(Oc2ccccc2)c2ccccc12 | i | i | i | i | i | 0.52 | . | . | .
COc1ccc(Cl)cc1S(=O)(=O)N1CCCC(C(=O)N2CCOCC2)C1 (centres undefined) | i | i | i | i | i | . | i | i | i
CC1CC(C)CN(CCCNC(=O)CN2C(=O)c3cccnc3Oc3ccc(Cl)cc32)C1 (centres undefined) | i | i | i | i | i | . | . | . | .
SMILES | RGS4 inh | MrgX1 ag | MrgX1 antagonist | RGS4 pot | MrgX1 PAM | Cl transport mod | RGS4 block valid | M3R Ca ctr | M3R basal Ca ctr
CC1CCCC(NC(=O)c2ccc(F)c(S(=O)(=O)N3CCOCC3)c2)C1C (centres undefined) | i | i | i | i | i | . | . | . | .
Cc1ccc(OCC(=O)N/N=C/c2cn(C)c3ccccc23)cc1 | i | i | i | i | i | 0.0291 | . | i | i
O=C(C1CCCN(S(=O)(=O)c2cc(Cl)ccc2Cl)C1)N1CCCC1 (centres undefined) | i | i | i | i | i | . | . | . | .
O=c1c(O)c(-c2ccc(O)cc2)oc2cc(O)cc(O)c12 | i | i | i | i | i | . | . | i | i
CC(C)NC(=O)C(c1ccc(F)cc1)N(C(=O)CCC(=O)Nc1ccccn1)C1CCCCC1 (centres undefined) | i | i | i | i | i | . | . | . | .
O=C1c2[nH]nc(-c3ccccc3O)c2C(c2ccccc2)N1Cc1ccco1 (centres undefined) | 11.7* | i | i | i | i | 0.243 | 6.0%* | i | i
COc1cc(/C=C2\COC/C(=C\c3cc(OC)c(OC)c(OC)c3)C2=O)cc(OC)c1OC | 6.4* | . | . | i | . | 0.59 | 20.5%* | i | i
C=CCNc1nnc(SC2CC(=O)N(c3ccc(OC)cc3)C2=O)s1 (centres undefined) | 5.66* | i | i | i | i | . | 9.0%* | i | i
COc1ccc(NC(=O)C(=O)NCc2ccncc2)c(OC)c1 | i | i | i | i | i | -0.361 | i | i | i
NS(=O)(=O)c1ccc(CCNC(=O)COC(=O)C2CCC2)cc1 | i | i | i | i | i | . | . | . | .
O=C(Nc1ccc(Cl)c(Cl)c1)N(CCCN1CCOCC1)Cc1cccnc1 | i | i | i | i | i | 0.674 | . | . | .
Cc1ccc2c(c1)c1c(n2CC(O)Cn2c(C)nc3ccccc32)/C(=N\O)CCC1 (centres undefined) | 14.6* | i | i | i | i | -0.629 | 42.5%* | i | i

Screening results from PubChem.
